# Experimental data collected from several papers.
# Compare with care: the assays were run in different laboratories.
# Target: Serine/threonine-protein kinase MRCK beta (CDC42BPB, Homo sapiens, UniProt Q9Y5S2)
SMILES,test,setting,endpoint,value
CC(C)(O)[C@H]1CC[C@H](Nc2ccc3ncc(-c4cccc(C(F)(F)F)c4)n3n2)CC1,"enzyme activity, inhibitor",1 µM,remaining activity,98.9%
COc1cc(Cl)c(C(=O)N[C@@H](CN[C@H]2CC[C@@H](N)CC2)Cc2ccc(C#N)cc2)cc1-c1ccc(CN[C@H](C)c2ccc(C)cc2)o1,"enzyme activity, inhibitor",1 µM,remaining activity,100%
CSc1cccnc1N1CCN(Cc2nc3ccccc3[nH]2)CC1,"cell-free assay, competition with immobilised ligand",1 µM,remaining binding,100%
CCN(CC)CCNC(=O)c1c(C)[nH]c(/C=C2\C(=O)Nc3ccc(F)cc32)c1C,"enzyme activity, inhibitor",10 µM,inhibition,17%
Cc1ccc(NC(=O)c2ccc(C)c(C(F)(F)F)c2)cc1C#Cc1nn(C2CCC(O)CC2)c2ncnc(N)c12 (stereo not shown),cell-free assay,10 µM,remaining signal,87%
CNC(=O)c1cc(Oc2ccc(NC(=O)Nc3ccc(Cl)c(C(F)(F)F)c3)cc2)ccn1,"enzyme activity, inhibitor",10 µM,inhibition,0%
Cc1noc([C@H]2C[C@@H](c3ccc(C(F)(F)F)cc3)CN(C(=O)N3CCS(=O)(=O)C3)C2)n1,"cell-free assay, competition with immobilised ligand",1 µM,remaining binding,100%
O=C(Nc1cnn(-c2csc(C(=O)NC3COC3)c2)c1)Nc1ccccc1Cl,"enzyme activity, inhibitor",5 µM,remaining activity,97.1%
CCN(CC)c1ccc(C2=NNC(=O)CC2C)cc1[N+](=O)[O-] (stereo not shown),"enzyme activity, inhibitor",10 µM,remaining activity,101%
O=C(NC[C@@H]1[C@H]2CN(C(=O)OCc3cc(C(F)(F)F)cc(C(F)(F)F)c3)C[C@@H]12)c1ccc2[nH]nnc2c1,"cell-free assay, competition with immobilised ligand",1 µM,remaining binding,100%
N#CCCc1ccc2c(c1)-c1[nH]c3ccc([N+](=O)[O-])cc3c1CC(=O)N2,cell-free assay,0.5 µM,remaining signal,54.1%
CN1CCN(c2cnc3c(C4CCN(C(=O)c5ccc(OC(F)(F)F)cc5N)CC4)ncnc3c2)CC1,"cell-free assay, competition with immobilised ligand",1 µM,remaining binding,100%
O=C1NC(=O)c2cc(Nc3ccc(F)cc3)c(Nc3ccc(F)cc3)cc21,cell-free assay,0.5 µM,remaining signal,100%
CCCCNc1ncc2c(-c3ccc(F)cc3)nn(C[C@H]3CC[C@H](N)CC3)c2n1,"target engagement in cells, inhibitor, chemoproteomics",20 mM,inhibition,3.6%
O=c1cc(-c2cccc3c2Sc2ccccc2S3)oc(N2CCOCC2)c1,"enzyme activity, inhibitor",0.5 µM,remaining activity,103%
O=C(Nc1cccnn1)N1CCC(=Cc2cccc(Oc3ccc(C(F)(F)F)cn3)c2)CC1,"cell-free assay, competition with immobilised ligand",1 µM,remaining binding,100%
CCCOc1ccc(OC)c(F)c1C(=O)c1ccc(C(=O)N[C@@H]2CNC[C@H]2NC(=O)c2ccc3[nH]ncc3c2)cc1,"enzyme activity, inhibitor",0.1 µM,remaining activity,34%
Cc1c(C(=O)O)cc(-c2ccc(C3CCNCC3)cc2)c2ccc(-c3ccc(C(F)(F)F)cc3)cc12,"cell-free assay, competition with immobilised ligand",1 µM,remaining binding,100%
CC/C(=N\NC(=O)C(C)Nc1ccccc1)c1ccc(O)c(C)c1O (stereo not shown),"enzyme activity, inhibitor",0.1 µM,inhibition,7.1%
Cc1ccc(Nc2nccc(N(C)c3ccc4c(C)n(C)nc4c3)n2)cc1S(N)(=O)=O,"enzyme activity, inhibitor",10 µM,inhibition,11%
Oc1cccc(-c2nc(N3CCOCC3)c3oc4ncccc4c3n2)c1,cell-free assay,0.5 µM,remaining signal,99.4%
CCOC(=O)c1cc2cc(-c3cc(C(=O)NCc4ccc(C(=O)O)cc4)nn3C)ccc2[nH]1,"cell-free assay, competition with immobilised ligand",0.1 µM,remaining binding,88%
COc1cc2ncnc(Nc3ccc(Oc4ccccc4)cc3C)c2cc1OC,"enzyme activity, inhibitor",1 µM,inhibition,-5%
CC(C)(C)c1nc(-c2cccc(NS(=O)(=O)c3c(F)cccc3F)c2F)c(-c2ccnc(N)n2)s1,"enzyme activity, inhibitor, radiometric",1 µM,remaining activity,98%
COc1cccc(CNC(=O)c2nc3scc(COCc4ccc(C(=O)O)cc4)c3c(=O)[nH]2)c1,"cell-free assay, competition with immobilised ligand",1 µM,remaining binding,99.5%
